Species: Homo sapiens
Experiment: Selectivity index, ratio of MEC for agonist activity at human TLR8 expressed in HEK293 cells to MEC for agonist activity at human TLR7 expressed in HEK293 cells as
Format: cell-based
Method in brief: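 Ratio of TLR8 to TLR7 LEC from HEK293 NFκB-luciferase reporter assays. Cells were transiently transfected with TLR7 or TLR8 construct plus NFκB-luc and treated with compound for 6 h at 37°C. LEC is the lowest concentration with signal at least two-fold above the assay SD, from quadruplicate dose-response curves.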

CCCCOc1nc(N)c2c(n1)N(Cc1cccc(CN3CCCC3)c1)CC(=O)N2
Ratio: 30

Reference: ChEMBL document CHEMBL4184225, “Discovery of selective 2,4-diaminoquinazoline toll-like receptor 7 (TLR 7) agonists” (Bioorg Med Chem Lett, 2018)
